In ChEMBL document CHEMBL1629507, “Small molecule inhibitors of hantavirus infection” (Bioorg Med Chem Lett, 2010):
The source made the active and inactive calls. The rule behind the calls is not given here. Where a SMILES comes first, the peptide text is derived from it. Bridges are numbered along the chain shown (N, C = ends).

How the values were obtained:
Type in all cases: cell-based
[1] = target: T1, Integrin alpha-V/beta-3 (Homo sapiens) (UniProt P05106+P06756); assay: Inhibition of human alphaVbeta3 receptor expressed in african green monkey Vero E6 cells assessed as inhibition of SNV infection in cells at 1 uM by immunofluorescent assay
Method in brief: (§1)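 Vero E6 cells (10^4/well, duplicate wells) were grown 24 h at 37 °C in MEM with 2.5% FBS. They were pretreated 1 h at 37 °C with small molecules (1 µM) or cyclic peptides (2 mM, in PBS pH 7.4). SNV strain SN77734 (500–1,000 FFU/ml) was then added for 1 h, then washed out. After 24–36 h, cells were fixed and stained with anti-SNV N plus FITC antibody, and foci counted. % inhibition is relative to untreated cells, normalized to ReoPro 80 µg/ml set as 80%; at least 4 replicates.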

[2] = target: T1, Integrin alpha-V/beta-3 (Homo sapiens); assay: Inhibition of human alphaVbeta3 receptor expressed in african green monkey Vero E6 cells assessed as inhibition of SNV infection in cells by immunofluorescent assay
Method in brief: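 SNV infection of Vero E6 cells in a dose-response format. Cells were pretreated 1 h at 37 °C with compound across a concentration range, then exposed to virus for 1 h, washed, and cultured 24–36 h. Infected foci were counted by anti-N immunofluorescence. Inhibition was taken relative to untreated cells and normalized to ReoPro. EC50 derived from curves; points are the mean and standard error of N = 4.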

[3] = target: T1, Integrin alpha-V/beta-3 (Homo sapiens); assay: Inhibition of human […] alphaVbeta3 expressed in african green monkey Vero E6 cells assessed as inhibition of Andes CHI-7913 viral entry at 10 uM
[4] = target: T1, Integrin alpha-V/beta-3 (Homo sapiens); assay: Inhibition of human […] alphaVbeta3 expressed in african green monkey Vero E6 cells assessed as inhibition of Andes CHI-7913 viral entry at 1 mM
[5] = target: T1, Integrin alpha-V/beta-3 (Homo sapiens); assay: Inhibition of human […] alphaVbeta3 expressed in african green monkey Vero E6 cells assessed as inhibition of Hantaan 76/118 viral entry at 10 uM
[6] = target: T1, Integrin alpha-V/beta-3 (Homo sapiens); assay: Inhibition of human […] alphaVbeta3 expressed in african green monkey Vero E6 cells assessed as inhibition of Hantaan 76/118 viral entry at 1 mM
[7] = target: T1, Integrin alpha-V/beta-3 (Homo sapiens); assay: Inhibition of human […] alphaVbeta3 expressed in african green monkey Vero E6 cells assessed as inhibition of SNV SN77734 entry at 10 uM
[8] = target: T1, Integrin alpha-V/beta-3 (Homo sapiens); assay: Inhibition of human […] alphaVbeta3 expressed in african green monkey Vero E6 cells assessed as inhibition of SNV SN77734 entry at 1 mM
[9] = target: T2, Integrin alpha-V/beta-1 (Homo sapiens) (UniProt P05556+P06756); assay: Inhibition of human […] alphaVbeta1 expressed in african green monkey Vero E6 cells assessed as inhibition of PHV-1 entry at 10 uM
[10] = target: T2, Integrin alpha-V/beta-1 (Homo sapiens); assay: Inhibition of human […] alphaVbeta1 expressed in african green monkey Vero E6 cells assessed as inhibition of PHV-1 entry at 1 mM
[11] = target: T1, Integrin alpha-V/beta-3 (Homo sapiens); assay: Inhibition of human alphaVbeta3 receptor expressed in african green monkey Vero E6 cells assessed as inhibition of SNV infection in cells at 2 mM by immunofluorescent assay; method in brief: as §1

With O=C(NCc1ccc2c(c1)OCO2)C(Cc1ccccc1)NS(=O)(=O)c1cccc2cccnc12 (racemic) the inhibition [1] was 46.5%, the inhibition [2] was “Dose-dependent effect” and the inhibition [3] was “Active”. The inhibition [4] was “Active”, the inhibition [5] was “Active” and the inhibition [6] was “Active”. For the same molecule, the inhibition [7] was “Active”, the inhibition [8] was “Active” and the inhibition [9] was “Active”. For the same molecule, the inhibition [10] was “Active”.

For O=c1c(/C=N/Cc2ccco2)c(CSc2ccc(Cl)cc2)[nH]n1-c1nc2ccccc2s1, the inhibition [1] was 29%, the inhibition [2] was “Dose-dependent effect” and the inhibition [3] was “Active”. The inhibition [4] was “Active”, the inhibition [5] was “Active” and the inhibition [6] was “Active”. The inhibition [7] was “Active”, the inhibition [8] was “Active” and the inhibition [9] was “Active”. For the same molecule, the inhibition [10] was “Active”.

In the case of Cc1cccc(CN2C(=O)c3ccccc3Sc3ccc(C(=O)NCc4cccs4)cc32)c1, the inhibition [1] is reported as 8.3%.

For CCOc1ccccc1CNC(=O)C1CCCN(c2ncnc3onc(-c4ccc(F)cc4)c23)C1 (stereo not given), the inhibition [1] was 18%.

N#Cc1ccccc1Cn1c(=O)n(CCC(=O)NCc2ccc3c(c2)OCO3)c(=O)c2ccccc21 was tested, and the inhibition [1] was 1%.

O=C(c1ccco1)N1CCN(C(=O)C(Cc2ccccc2)NS(=O)(=O)c2ccc3nsnc3c2)CC1 (stereo not given) showed an inhibition [1] of 22%.

C/C=C/C(=O)NC(=S)NNC(=O)C(Oc1ccccc1)Oc1ccccc1 gave an inhibition [1] of 16.1%.

In the case of CN1CCN(c2ccccc2NC(=O)C(Cc2ccccc2)NS(=O)(=O)c2cccc3nsnc23)CC1 (stereo not given), the inhibition [1] is reported as 9.6%.

O=C(NC(Cc1c[nH]c2ccccc12)C(=O)OCC(=O)c1ccc(Cl)cc1)Oc1ccccc1 (stereo not given) was tested, and the inhibition [1] was 29%.

Work on COc1ccccc1CNC(=O)C(Cc1ccccc1)NS(=O)(=O)c1cccc2nsnc12 (stereo not given) yielded an inhibition [1] of 4.8%.

COc1ccc(/C=N/NC(=O)c2sc3ccccc3c2Cl)cc1CSc1ccccn1 was tested, and the inhibition [1] was 0%.

In the case of CC(C)C[C@@H]1NC(=O)[C@H](CCC(N)=O)NC(=O)[C@H]([C@@H](C)O)NC(=O)[C@H](CCCCN)NC(=O)[C@H](C(C)C)NC(=O)[C@H](Cc2ccccc2)NC(=O)[C@@H]2CCCN2C(=O)[C@@H](N)CSSC[C@@H](C(=O)O)NC1=O (H-CPFVKTQLC-OH; disulfide 1-9), the inhibition [11] is reported as 54.6%.

With COc1ccccc1NC(=O)C(Cc1ccccc1)NS(=O)(=O)c1cccc2cccnc12 (stereo not given) the inhibition [1] was 19.3%.

With O=C(NCc1ccccc1)C(Cc1ccccc1)NS(=O)(=O)c1cccc2cccnc12 (stereo not given) the inhibition [1] was 11.2%.

O=C(NCc1cccs1)C(Cc1ccccc1)NS(=O)(=O)c1cccc2cccnc12 (stereo not given) showed an inhibition [1] of 12%.

For O=C(NCc1ccc(Cl)cc1)C1CCCN(c2ncnc3onc(-c4ccc(F)cc4)c23)C1 (stereo not given), the inhibition [1] was 23.6%.

With O=C1c2cccnc2C(=O)N1Cc1ccc(F)cc1S(=O)(=O)N1CCN(c2ccccc2F)CC1 the inhibition [1] was 2.3%.

COc1ccc(S(=O)(=O)NC(CC(=O)NCc2ccc3c(c2)OCO3)c2ccco2)cc1 (stereo not given) was tested, and the inhibition [1] was 0%.

O=C(NCc1ccccc1Cl)C(Cc1ccccc1)NS(=O)(=O)c1cccc2cccnc12 (stereo not given) showed an inhibition [1] of 21.4%.

Cc1noc2ncnc(N3CCCC(C(=O)NCc4ccc5c(c4)OCO5)C3)c12 (stereo not given) was tested, and the inhibition [1] was 3%.

CC(C)c1ccc(S(=O)(=O)c2nnn3c2nc(NC(C)c2ccccc2)c2sccc23)cc1 (stereo not given) gave an inhibition [1] of 8%.

O=C(NCCc1ccccc1)C(Cc1ccccc1)NS(=O)(=O)c1ccc(Br)cc1 (stereo not given) showed an inhibition [1] of 6.4%.

Work on O=C(O)CCCCCNC(=O)/C(=C/c1ccccc1)NC(=O)c1ccco1 yielded an inhibition [1] of 0%.

With CC(C)[C@@H]1NC(=O)[C@H](Cc2ccccc2)NC(=O)[C@H]2CCCN2C(=O)[C@@H](N)CSSC[C@@H](C(=O)O)NC1=O the inhibition [11] was 53%, the inhibition [3] was “Active” and the inhibition [4] was “Active”. The inhibition [5] was “Active”, the inhibition [6] was “Active” and the inhibition [7] was “Active”. For the same molecule, the inhibition [8] was “Active”, the inhibition [9] was “Active” and the inhibition [10] was “Active”.

In the case of O=C(Cn1c(=O)n(Cc2ccco2)c(=O)c2sc3ccccc3c21)NCc1ccc(Cl)cc1, the inhibition [1] is reported as 0%.

Molecule O=S(=O)(c1cccc(SCc2ccccc2)c1)c1cccc(SCc2ccccc2)c1 has an inhibition [1] of 44.2%.

Molecule Cc1ccc(Cl)cc1NC(=O)C(Cc1ccccc1)NS(=O)(=O)c1cccc2cccnc12 (stereo not given) has an inhibition [1] of 14%.

Work on Cc1ccc(CNC(=O)C(Cc2ccccc2)NS(=O)(=O)c2cccc3cccnc23)cc1 (stereo not given) yielded an inhibition [1] of 0%.

With O=C(NCc1cccs1)C(Cc1ccccc1)NS(=O)(=O)c1ccc2nsnc2c1 (racemic) the inhibition [1] was 29%, the inhibition [2] was “Dose-dependent effect” and the inhibition [3] was “Active”. The inhibition [4] was “Active”, the inhibition [5] was “Active” and the inhibition [6] was “Active”. For the same molecule, the inhibition [7] was “Active”, the inhibition [8] was “Active” and the inhibition [9] was “Active”. For the same molecule, the inhibition [10] was “Active”.

For O=C(CCCn1c(=O)c2sccc2n(Cc2ccc(F)cc2Cl)c1=O)NCc1ccco1, the inhibition [1] was 12.2%.
